Measurements published in ChEMBL document CHEMBL2146464, “Structure-activity relationship study of nitrosopyrimidines acting as antifungal agents” (Bioorg Med Chem, 2012).
Converted amounts (≈) assume the structure as drawn. The source made the active and inactive calls. The rule behind the calls is not given here.

Experiments:
Candida albicans [1] = test: Antifungal activity against Candida albicans ATCC 10231 after 48 hrs by NCCLS broth microdilution method; assay type: functional; details: ATCC 10231, 48 h, read-out: MIC100
Outline: (§1)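 Yeast MIC by NCCLS M27-A3 broth microdilution in RPMI-1640 buffered to pH 7.0 with MOPS. Twofold dilutions of 250–0.98 µg/mL, final DMSO ≤1%. Inoculum 1–5 × 10³ CFU/mL. Incubated at 30 °C in a moist dark chamber. Read visually at 48 h. MIC100 is the lowest concentration with no visible growth versus drug-free control.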

Candida tropicalis [2] = test: Antifungal activity against Candida tropicalis after 48 hrs by NCCLS broth microdilution method; assay type: functional; details: read-out: MIC100; outline: as §1
Cryptococcus neoformans [3] = test: Antifungal activity against Cryptococcus neoformans ATCC 32264 after 48 hrs by NCCLS broth microdilution method; assay type: functional; details: ATCC 32264, 48 h, read-out: MIC100; outline: as §1
Candida tropicalis [4] = test: Antifungal activity against Candida tropicalis by microplate reader analysis; assay type: functional
Nannizzia gypsea [5] = test: Antifungal activity against Microsporum gypseum CCC 115 by NCCLS broth microdilution method; assay type: functional; details: read-out: MIC100
Outline: (§2)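 MIC by broth microdilution per NCCLS M27-A3/M38-A2 in RPMI-1640 buffered to pH 7.0 with MOPS. Twofold dilutions from 250–0.98 µg/mL, final DMSO ≤1%. Inoculum 1–5 × 10³ CFU/mL. Incubated in a moist dark chamber, 30 °C for Aspergillus and 28–30 °C for dermatophytes. Read visually when control growth allowed. Endpoint is the lowest concentration giving total inhibition of visible growth (MIC100).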

Trichophyton rubrum [6] = test: Antifungal activity against Trichophyton rubrum CCC 110 by NCCLS broth microdilution method; assay type: functional; details: read-out: MIC100; outline: as §2
[7] = test system: Trichophyton mentagrophytes; test: Antifungal activity against Trichophyton mentagrophytes ATCC 9972 by NCCLS broth microdilution method; assay type: functional; details: read-out: MIC100; outline: as §2
Candida albicans [8] = test: Fungicidal activity against Candida albicans ATCC 10231 after 48 hrs by agar plate dilution method; assay type: functional; details: ATCC 10231, 48 h
Outline: (§3)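 MFC: after the microdilution MIC, material from each clear well was plated onto RPMI-1640 agar buffered with MOPS. Plates incubated at 30 °C and read after 48 h. MFC is the lowest concentration giving total inhibition of visible growth.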

Candida tropicalis [9] = test: Fungicidal activity against Candida tropicalis after 48 hrs by agar plate dilution method; assay type: functional; outline: as §3
Cryptococcus neoformans [10] = test: Fungicidal activity against Cryptococcus neoformans ATCC 32264 after 48 hrs by agar plate dilution method; assay type: functional; details: ATCC 32264, 48 h; outline: as §3
Nannizzia gypsea [11] = test: Fungicidal activity against Microsporum gypseum CCC 115 after 48 hrs by agar plate dilution method; assay type: functional; details: CCC 115, 48 h; outline: as §3
Trichophyton rubrum [12] = test: Fungicidal activity against Trichophyton rubrum CCC 110 after 48 hrs by agar plate dilution method; assay type: functional; details: CCC 110, 48 h
Outline: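 Samples from each clear well of the MIC broth microdilution tray were plated onto RPMI-1640 agar buffered with MOPS. That tray had compounds twofold diluted in RPMI (pH 7.0, MOPS) from 250–0.98 µg/mL with inoculum of 1–5 × 10³ CFU/mL, incubated at 28–30 °C for dermatophytes. Plates were incubated at 30 °C and read at 48 h. MFC was taken as the lowest concentration giving total inhibition of visible growth.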

[13] = test system: Trichophyton mentagrophytes; test: Fungicidal activity against Trichophyton mentagrophytes ATCC 9972 after 48 hrs by agar plate dilution method; assay type: functional; details: ATCC 9972, 48 h; outline: as §3
Aspergillus flavus = test: Antifungal activity against Aspergillus flavus ATCC 9170 at 0.98 to 250 ug/mL by NCCLS broth microdilution method; assay type: functional, organism-based; outline: as §2
Aspergillus fumigatus = test: Antifungal activity against Aspergillus fumigatus ATCC 26934 at 0.98 to 250 ug/mL by NCCLS broth microdilution method; assay type: functional, organism-based; outline: as §2
Aspergillus niger = test: Antifungal activity against Aspergillus niger ATCC 9029 at 0.98 to 250 ug/mL by NCCLS broth microdilution method; assay type: functional, organism-based; outline: as §2
Candida albicans [14] = test: Antifungal activity against Candida albicans ATCC 10231 assessed as growth inhibition at 250 ug/mL after 24 hrs by microplate reader analysis; assay type: functional; details: ATCC 10231, 24 h, read-out: GI
Outline: (§4)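 96-well RPMI-1640 wells with compound at final 250–0.98 µg/mL (DMSO ≤1%). Inoculum 100 µL, 1–5 × 10³ CFU/mL, 200 µL final. Each well includes growth (DMSO, no compound) and sterility controls. % inhibition = 100 − (CTW−SCW)/(GCW−SCW) × 100, run in duplicate.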

Candida tropicalis [15] = test: Antifungal activity against Candida tropicalis assessed as growth inhibition at 250 ug/mL by microplate reader analysis; assay type: functional; details: read-out: GI
Cryptococcus neoformans [16] = test: Antifungal activity against Cryptococcus neoformans ATCC 32264 assessed as growth inhibition at 250 ug/mL after 48 hrs by microplate reader analysis; assay type: functional; details: ATCC 32264, 48 h, read-out: GI
Outline: (§5)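 Microplate growth-inhibition assay in RPMI-1640, compound at final 250–0.98 µg/mL (DMSO ≤1%). Inoculum 1–5 × 10³ CFU/mL. Sterility and DMSO growth controls included. Percent inhibition is computed from blank-corrected OD relative to the growth control, tested in duplicate.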

Candida albicans [17] = test: Antifungal activity against Candida albicans ATCC 10231 assessed as growth inhibition at 125 ug/mL after 24 hrs by microplate reader analysis; assay type: functional; details: ATCC 10231, 24 h, read-out: GI; outline: as §4
Candida tropicalis [18] = test: Antifungal activity against Candida tropicalis assessed as growth inhibition at 125 ug/mL by microplate reader analysis; assay type: functional; details: read-out: GI
Cryptococcus neoformans [19] = test: Antifungal activity against Cryptococcus neoformans ATCC 32264 assessed as growth inhibition at 125 ug/mL after 48 hrs by microplate reader analysis; assay type: functional; details: ATCC 32264, 48 h, read-out: GI; outline: as §5
Candida albicans [20] = test: Antifungal activity against Candida albicans ATCC 10231 assessed as growth inhibition at 62.5 ug/mL after 24 hrs by microplate reader analysis; assay type: functional; details: ATCC 10231, 24 h, read-out: GI; outline: as §4
Candida tropicalis [21] = test: Antifungal activity against Candida tropicalis assessed as growth inhibition at 62.5 ug/mL by microplate reader analysis; assay type: functional; details: read-out: GI
Cryptococcus neoformans [22] = test: Antifungal activity against Cryptococcus neoformans ATCC 32264 assessed as growth inhibition at 62.5 ug/mL after 48 hrs by microplate reader analysis; assay type: functional; details: ATCC 32264, 48 h, read-out: GI; outline: as §5
Candida albicans [23] = test: Antifungal activity against Candida albicans ATCC 10231 assessed as growth inhibition at 31.25 ug/mL after 24 hrs by microplate reader analysis; assay type: functional; details: ATCC 10231, 24 h, read-out: GI; outline: as §4
Candida tropicalis [24] = test: Antifungal activity against Candida tropicalis assessed as growth inhibition at 31.25 ug/mL by microplate reader analysis; assay type: functional; details: read-out: GI
Cryptococcus neoformans [25] = test: Antifungal activity against Cryptococcus neoformans ATCC 32264 assessed as growth inhibition at 31.25 ug/mL after 48 hrs by microplate reader analysis; assay type: functional; details: ATCC 32264, 48 h, read-out: GI; outline: as §5
Candida albicans [26] = test: Antifungal activity against Candida albicans ATCC 10231 assessed as growth inhibition at 15.6 ug/mL after 24 hrs by microplate reader analysis; assay type: functional; details: ATCC 10231, 24 h, read-out: GI; outline: as §4
Candida tropicalis [27] = test: Antifungal activity against Candida tropicalis assessed as growth inhibition at 15.6 ug/mL by microplate reader analysis; assay type: functional; details: read-out: GI
Cryptococcus neoformans [28] = test: Antifungal activity against Cryptococcus neoformans ATCC 32264 assessed as growth inhibition at 15.6 ug/mL after 48 hrs by microplate reader analysis; assay type: functional; details: ATCC 32264, 48 h, read-out: GI; outline: as §5
Candida albicans [29] = test: Antifungal activity against Candida albicans ATCC 10231 assessed as growth inhibition at 7.8 ug/mL after 24 hrs by microplate reader analysis; assay type: functional; details: ATCC 10231, 24 h, read-out: GI; outline: as §4
Candida tropicalis [30] = test: Antifungal activity against Candida tropicalis assessed as growth inhibition at 7.8 ug/mL by microplate reader analysis; assay type: functional; details: read-out: GI
Cryptococcus neoformans [31] = test: Antifungal activity against Cryptococcus neoformans ATCC 32264 assessed as growth inhibition at 7.8 ug/mL after 48 hrs by microplate reader analysis; assay type: functional; details: ATCC 32264, 48 h, read-out: GI; outline: as §5
Candida albicans [32] = test: Antifungal activity against Candida albicans ATCC 10231 assessed as growth inhibition at 3.9 ug/mL after 24 hrs by microplate reader analysis; assay type: functional; details: ATCC 10231, 24 h, read-out: GI; outline: as §4
Candida tropicalis [33] = test: Antifungal activity against Candida tropicalis assessed as growth inhibition at 3.9 ug/mL by microplate reader analysis; assay type: functional; details: read-out: GI
Cryptococcus neoformans [34] = test: Antifungal activity against Cryptococcus neoformans ATCC 32264 assessed as growth inhibition at 3.9 ug/mL after 48 hrs by microplate reader analysis; assay type: functional; details: ATCC 32264, 48 h, read-out: GI; outline: as §5
Candida albicans [35] = test: Antifungal activity against Candida albicans ATCC 10231 after 24 hrs by microplate reader analysis; assay type: functional; details: ATCC 10231, 24 h; outline: as §4
[36] = Acute toxicity in bony fish assessed as mortality at 35 ug/mL after 96 hrs; details: actinopterygii; read-out: Activity
Outline: (§6)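 Guppy (Poecilia reticulata) acute static exposure: 10 fish per concentration in 2 L wide-mouthed jars holding the test solution. Compounds were added from […] to give the final concentrations. Dead fish were counted and removed every 24 h, with general condition noted; percentage mortality was scored at 96 h. Two experiments, each in triplicate.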

[37] = Acute toxicity in bony fish assessed as mortality at 5 ug/mL after 96 hrs; details: actinopterygii; read-out: Activity; outline: as §6
Cryptococcus neoformans [38] = test: Antifungal activity against Cryptococcus neoformans ATCC 32264 after 48 hrs by microplate reader analysis; assay type: functional; details: ATCC 32264, 48 h; outline: as §5

Q: What does the source list for COc1nc(N)c(N=O)c(Nc2ccccc2)n1?
A: MIC (Candida albicans [1]): 31.2 mg/L (≈ 127 µM); MIC (Candida tropicalis [2]): 31.2 mg/L (≈ 127 µM); MIC (Cryptococcus neoformans [3]): 15.6 mg/L (≈ 63.6 µM); MIC50 (Candida tropicalis [4]): 7.8 mg/L (≈ 31.8 µM); MIC (Nannizzia gypsea [5]): 62.5 mg/L (≈ 255 µM); MIC (Trichophyton rubrum [6]): 125 mg/L (≈ 510 µM); MIC [7]: 125 mg/L (≈ 510 µM); MFC (Candida albicans [8]): 31.2 mg/L (≈ 127 µM); MFC (Candida tropicalis [9]): 31.2 mg/L (≈ 127 µM); MFC (Cryptococcus neoformans [10]): 62.5 mg/L (≈ 255 µM); MFC (Nannizzia gypsea [11]): 62.5 mg/L (≈ 255 µM); MFC (Trichophyton rubrum [12]): 250 mg/L (≈ 1020 µM); MFC [13]: 250 mg/L (≈ 1020 µM); Activity (Aspergillus flavus): inactive; Activity (Aspergillus fumigatus): inactive; Activity (Aspergillus niger): inactive; inhibition of growth at 250 µg/mL (Candida albicans [14]): 100%; inhibition of growth at 250 µg/mL (Candida tropicalis [15]): 100%; inhibition of growth at 250 µg/mL (Cryptococcus neoformans [16]): 100%; inhibition of growth at 125 µg/mL (Candida albicans [17]): 100%; inhibition of growth at 125 µg/mL (Candida tropicalis [18]): 100%; inhibition of growth at 125 µg/mL (Cryptococcus neoformans [19]): 100%; inhibition of growth at 62.5 µg/mL (Candida albicans [20]): 100%; inhibition of growth at 62.5 µg/mL (Candida tropicalis [21]): 100%; inhibition of growth at 62.5 µg/mL (Cryptococcus neoformans [22]): 100%; inhibition of growth at 31.25 µg/mL (Candida albicans [23]): 100%; inhibition of growth at 31.25 µg/mL (Candida tropicalis [24]): 100%; inhibition of growth at 31.25 µg/mL (Cryptococcus neoformans [25]): 100%; inhibition of growth at 15.6 µg/mL (Candida albicans [26]): 98.1%; inhibition of growth at 15.6 µg/mL (Candida tropicalis [27]): 88.2%; inhibition of growth at 15.6 µg/mL (Cryptococcus neoformans [28]): 100%; inhibition of growth at 7.8 µg/mL (Candida albicans [29]): 85%; inhibition of growth at 7.8 µg/mL (Candida tropicalis [30]): 87.2%; inhibition of growth at 7.8 µg/mL (Cryptococcus neoformans [31]): 91.2%; inhibition of growth at 3.9 µg/mL (Candida albicans [32]): 4.7%; inhibition of growth at 3.9 µg/mL (Candida tropicalis [33]): 4.1%; inhibition of growth at 3.9 µg/mL (Cryptococcus neoformans [34]): 76.2%; MIC50 (Candida albicans [35]): 7.8 mg/L (≈ 31.8 µM); mortality at 96 h, 35 ug/mL [36]: 0%; mortality at 96 h, 5 ug/mL [37]: 0%; MIC50 (Cryptococcus neoformans [38]): 1.95 mg/L (≈ 7.95 µM)
